From ChEMBL document CHEMBL3797085, “Structure-Based Design and Synthesis of Novel Inhibitors Targeting HDAC8 from Schistosoma mansoni for the Treatment of Schistosomiasis” (J Med Chem, 2016)

Tests used:
Schistosoma mansoni [1] = test: Antiparasitic activity against schistosomula stage of Schistosoma mansoni assessed as parasite viability at 10 uM after 48 hrs by Alamar Blue assay relative to control; type: functional
Summary of the method: (§1)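 Mechanically transformed S. mansoni schistosomula, 100 per well, in Medium 199 with 10% FCS, penicillin, streptomycin and rifampicin, held 3 h at 37°C/5% CO2 before use. […] Resazurin added at 48 h; fluorescence (ex 530/em 590 nm) read 24 h later, corrected for drug-medium background. Ethanol-killed larvae as dead control. Triplicate wells, two biological replicates.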

Schistosoma mansoni [2] = test: Antiparasitic activity against schistosomula stage of Schistosoma mansoni assessed as parasite viability at 20 uM after 48 hrs by Alamar Blue assay relative to control; type: functional; summary of the method: as §1
[3] = Cytotoxicity against HEK293 cells assessed as cell viability at 50 uM after 24 hrs by Alamar Blue assay relative to control; type: cell-based; conditions: human, read-out: Activity
Summary of the method: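 AlamarBlue added after 24 h, incubated a further 21 h; resorufin fluorescence ex 560/em 590 nm. Triplicates; viability relative to untreated cells; daunorubicin positive control.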

Histone deacetylase 8 [4] = target: T1, Histone deacetylase 8 (Schistosoma mansoni, UniProt A5H660); test: Inhibition of recombinant Schistosoma mansoni HDAC8 expressed in Escherichia coli using Fluor de Lys as substrate preincubated for 90 mins followed by BML-KI176 addition measured after 45 mins by fluorescence assay; conditions: read-out: IC50
T1 sequence (A5H660 whole entry): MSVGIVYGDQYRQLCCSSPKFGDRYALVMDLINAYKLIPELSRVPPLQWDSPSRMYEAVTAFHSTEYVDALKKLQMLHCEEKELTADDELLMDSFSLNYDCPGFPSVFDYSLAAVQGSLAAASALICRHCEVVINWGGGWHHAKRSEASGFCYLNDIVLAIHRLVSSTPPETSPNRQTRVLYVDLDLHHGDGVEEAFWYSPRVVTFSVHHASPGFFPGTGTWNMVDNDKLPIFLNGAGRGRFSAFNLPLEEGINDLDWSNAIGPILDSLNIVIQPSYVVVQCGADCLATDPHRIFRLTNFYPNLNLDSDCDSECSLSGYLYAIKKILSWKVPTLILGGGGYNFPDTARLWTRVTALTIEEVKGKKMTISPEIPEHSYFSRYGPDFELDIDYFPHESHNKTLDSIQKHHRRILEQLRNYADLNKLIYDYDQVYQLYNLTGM
Summary of the method: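 smHDAC8 produced in E. coli. Fluor de Lys kit: compound, Fluor de Lys-HDAC8 substrate (50 µM) and enzyme incubated 90 min at 37°C, then Developer II for 45 min at 30°C. Reaction stopped with trichostatin A (2 µM). Fluorescence read at ex 390/em 460 nm. IC50 given as mean ± S.E.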

Histone deacetylase 8 [5] = target: T2, Histone deacetylase 8 (Homo sapiens, UniProt Q9BY41); test: Inhibition of recombinant human HDAC8 using Fluor de Lys as substrate preincubated for 90 mins followed by BML-KI176 addition measured after 45 mins by fluorescence assay; conditions: read-out: IC50
T2 sequence (Q9BY41 whole entry): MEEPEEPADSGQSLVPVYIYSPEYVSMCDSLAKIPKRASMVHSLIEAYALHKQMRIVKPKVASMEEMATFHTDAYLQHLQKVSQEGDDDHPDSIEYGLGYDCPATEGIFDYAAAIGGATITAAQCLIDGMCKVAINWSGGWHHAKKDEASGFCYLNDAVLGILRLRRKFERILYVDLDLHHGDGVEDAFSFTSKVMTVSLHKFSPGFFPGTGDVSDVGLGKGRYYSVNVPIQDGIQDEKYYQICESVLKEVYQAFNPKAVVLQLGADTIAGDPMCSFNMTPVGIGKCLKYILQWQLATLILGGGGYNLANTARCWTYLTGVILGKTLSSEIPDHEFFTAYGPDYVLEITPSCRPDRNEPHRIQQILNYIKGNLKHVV

Histone deacetylase 1 [6] = target: T3, Histone deacetylase 1 (Homo sapiens, UniProt Q13547); test: Inhibition of recombinant human HDAC1 using Cbz-(Ac)Lys-AMC as substrate preincubated for 90 mins followed by trypsin addition measured after 20 mins by fluorescence assay; conditions: read-out: IC50
[7] = target: T4, Protein deacetylase HDAC6 (Homo sapiens, UniProt Q9UBN7); test: Inhibition of recombinant human HDAC6 using Cbz-(Ac)Lys-AMC as substrate preincubated for 90 mins followed by trypsin addition measured after 20 mins by fluorescence assay; conditions: read-out: IC50
T4 sequence (Q9UBN7 whole entry): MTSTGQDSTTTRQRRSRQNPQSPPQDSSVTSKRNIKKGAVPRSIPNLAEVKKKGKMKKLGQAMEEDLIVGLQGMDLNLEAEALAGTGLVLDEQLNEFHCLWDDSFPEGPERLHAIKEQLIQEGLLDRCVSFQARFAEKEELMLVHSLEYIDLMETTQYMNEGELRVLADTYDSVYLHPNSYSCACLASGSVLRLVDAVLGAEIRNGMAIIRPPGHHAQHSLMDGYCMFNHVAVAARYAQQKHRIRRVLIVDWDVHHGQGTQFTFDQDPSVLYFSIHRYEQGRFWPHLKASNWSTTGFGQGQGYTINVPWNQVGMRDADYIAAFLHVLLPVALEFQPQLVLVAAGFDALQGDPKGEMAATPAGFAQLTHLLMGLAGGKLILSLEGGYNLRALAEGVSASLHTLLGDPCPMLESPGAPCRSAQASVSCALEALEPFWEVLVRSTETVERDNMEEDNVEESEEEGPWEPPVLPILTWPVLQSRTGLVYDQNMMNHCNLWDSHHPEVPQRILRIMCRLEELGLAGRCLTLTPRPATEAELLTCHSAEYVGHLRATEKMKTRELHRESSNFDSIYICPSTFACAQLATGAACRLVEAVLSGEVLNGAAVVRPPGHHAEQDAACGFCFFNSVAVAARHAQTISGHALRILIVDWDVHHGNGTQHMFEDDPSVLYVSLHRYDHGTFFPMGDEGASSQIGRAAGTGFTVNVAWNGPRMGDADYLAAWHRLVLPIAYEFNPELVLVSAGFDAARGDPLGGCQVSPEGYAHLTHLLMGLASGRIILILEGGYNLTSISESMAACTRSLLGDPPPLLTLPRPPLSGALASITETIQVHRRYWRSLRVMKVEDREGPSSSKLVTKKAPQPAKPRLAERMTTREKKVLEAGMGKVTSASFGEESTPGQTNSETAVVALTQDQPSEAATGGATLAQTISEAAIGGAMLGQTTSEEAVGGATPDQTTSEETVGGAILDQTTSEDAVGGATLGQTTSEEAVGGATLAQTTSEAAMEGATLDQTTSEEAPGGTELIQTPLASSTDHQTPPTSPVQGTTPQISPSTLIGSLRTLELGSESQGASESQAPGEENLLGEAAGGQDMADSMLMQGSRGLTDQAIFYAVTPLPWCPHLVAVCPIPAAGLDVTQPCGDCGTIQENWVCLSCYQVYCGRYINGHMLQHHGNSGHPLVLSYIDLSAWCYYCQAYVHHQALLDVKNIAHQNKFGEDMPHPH

Histone deacetylase 1 [8] = target: T3, Histone deacetylase 1; test: Inhibition of recombinant human HDAC1 using Cbz-(Ac)Lys-AMC as substrate at 10 uM preincubated for 90 mins followed by trypsin addition measured after 20 mins by fluorescence assay relative to control
Schistosoma mansoni [9] = test: Antiparasitic activity against schistosomula stage of Schistosoma mansoni assessed as parasite viability after 48 hrs by Alamar Blue assay; type: functional, organism-based; summary of the method: as §1

T3 sequence (Q13547 whole entry): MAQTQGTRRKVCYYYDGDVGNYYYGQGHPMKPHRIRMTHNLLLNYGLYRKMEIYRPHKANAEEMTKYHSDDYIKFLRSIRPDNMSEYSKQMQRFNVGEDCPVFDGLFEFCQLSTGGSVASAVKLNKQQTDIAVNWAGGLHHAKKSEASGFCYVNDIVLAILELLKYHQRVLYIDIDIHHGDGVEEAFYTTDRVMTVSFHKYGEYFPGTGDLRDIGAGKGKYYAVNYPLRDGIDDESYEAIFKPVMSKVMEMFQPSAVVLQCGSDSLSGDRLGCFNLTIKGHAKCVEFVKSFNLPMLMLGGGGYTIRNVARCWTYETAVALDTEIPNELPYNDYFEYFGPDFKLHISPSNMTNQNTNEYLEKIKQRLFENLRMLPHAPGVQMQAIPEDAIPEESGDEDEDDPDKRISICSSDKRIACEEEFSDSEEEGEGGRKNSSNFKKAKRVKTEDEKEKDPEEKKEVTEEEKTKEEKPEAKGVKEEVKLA

SMILES	Activity (Schistosoma mansoni [1])	Activity (Schistosoma mansoni [2])	viability at 24 h, 50 µM [3]	IC50 (Histone deacetylase 8 [4])	IC50 (Histone deacetylase 8 [5])	IC50 (Histone deacetylase 1 [6])	IC50 [7]	inhibition (Histone deacetylase 1 [8])	Activity (Schistosoma mansoni [9])
O=C(NO)c1cccc(N(Cc2ccccc2)Cc2ccccc2)c1	77.9%	74.6%	7.7%	9290 nM	2190 nM	42300 nM	8600 nM		
COc1ccc(C(=O)Nc2cc(C(=O)NO)ccc2Cl)cc1	63.2%	60.7%	62.5%	147 nM	236 nM	4100 nM	130 nM		
O=C(NO)c1ccc(C(F)(F)F)c(NC(=O)c2ccccc2)c1	99.9%	77.4%	96%	140 nM	342 nM	2400 nM	140 nM		
Cc1ccc(C(=O)NO)cc1NC(=O)c1ccccc1	82.9%	72.4%	71.2%	116 nM	204 nM	8400 nM	900 nM		
CN(C)c1cccc(C(=O)NO)c1	92.6%		92.7%	1580 nM	70.2 nM			37.4%	
O=C(NO)c1ccc(Br)c(NC(=O)c2ccccc2)c1	70.8%	63.1%	64.3%	150 nM	191 nM	7400 nM	150 nM		
O=C(NO)c1ccc(F)c(NC(=O)c2ccccc2)c1	82%	78.6%	81.8%	178 nM	318 nM	22300 nM	500 nM		
O=C(NO)c1ccc(Cl)c(NC(=O)c2ccc(Cl)cc2)c1	71.8%	49.3%	81.6%	235 nM	292 nM	3800 nM	90 nM		
O=C(NO)c1ccc(Cl)c(NC(=O)c2cccc(OCc3ccccc3)c2)c1	73.8%	68.6%	74.4%	378 nM	214 nM	9400 nM	1500 nM		
CCOc1ccc(C(=O)NO)cc1NC(=O)c1ccc(-c2ccccc2)cc1	77.9%	35.8%	80.3%	92 nM	149 nM	2080 nM	600 nM		Dose-dependent effect
COc1ccc(C(=O)NO)cc1NC(=O)Cc1ccccc1	83.3%	82.8%	88.7%	183 nM	512 nM	28900 nM	5100 nM		
O=C(NO)c1ccc(Cl)c(NC(=O)c2ccc(Cl)cc2Cl)c1	72.5%	59.3%	70.4%	191 nM	1180 nM	31600 nM	800 nM		
COc1ccc(C(=O)Nc2cc(C(=O)NO)ccc2OC)cc1	74.6%	64.6%	61.9%	106 nM	77.1 nM	2600 nM	400 nM		
O=C(NO)c1cccc(NCc2ccccc2)c1				1080 nM	143 nM			41.4%	
Cc1ccc(C(=O)NO)cc1NC1CCCCC1	84.3%		70.2%	600 nM	104 nM			49.5%	
O=C(NO)c1ccc(Cl)c(NC(=O)c2cccc(Oc3ccccc3)c2)c1	62.9%	55%	62%	396 nM	449 nM	6400 nM	300 nM		
CC(C)Oc1ccc(C(=O)NO)cc1NC(=O)c1ccccc1	75%	68.7%	129%	220 nM	29 nM	3600 nM	2600 nM		
